Experimental data published in the EternaBench riboswitch data.

Tested on: MS2 coat protein
Assay: apparent Kd, MS2 coat protein; higher = weaker binding; RNA-MaP array; FMN 200 µM where present
Outline: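 The apparent Kd is the median of filtered binding-curve fits, one per cluster, to green signal normalised to red-channel RNA signal and control-cluster median Fmax. The clusters were on Illumina sequencing chips, and stalled E. coli RNA polymerase had transcribed the designs on them. Titration used SNAP-549-labelled MS2 coat protein from 0.7 or 1.5 nM, doubling to 3 µM, without and then with constant ligand, in 100 mM Tris-HCl pH 7.5, 80 mM KCl, 4 mM MgCl2, BSA, DTT, yeast tRNA and Tween-20.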

[1] = designed as: ON switch for flavin mononucleotide, no ligand
[2] = ligand present: flavin mononucleotide, designed as: ON switch for flavin mononucleotide
[3] = designed as: OFF switch for flavin mononucleotide, no ligand
[4] = ligand present: flavin mononucleotide, designed as: OFF switch for flavin mononucleotide

| Sequence | apparent Kd [1] [µM] | apparent Kd [2] [µM] | apparent Kd [3] [µM] | apparent Kd [4] [µM] |
| --- | --- | --- | --- | --- |
| AUAUGAUAGAUAGGAUAUACAUUGGAUUUAAAAGUAGAAGGAUCAAGUGGGAAAUGAACAUGAGGAUCACCCAUGUAAUAGGAU | 0.107 | 0.0782 | – | – |
| AUAUGAUAGAUAGGAUAUACUAUGGUUGAAUAUGUAGAAGGAUCAAUAGGGAAAUGUACAUGAGGAUCACCCAUGUUAUGGAUU | 0.0329 | 0.0313 | – | – |
| AUAUUAUUGAUCCAUUUUUUCAACAUGAGGAUCACCCAUGUGCAGGAUAUCGUGUGUUUUAUCAACGAGAAGGGCAAAUUCAUU | – | – | 0.0942 | 0.215 |
| AUAUUGUGAGGAUAUCCAAUAUAUGACAUGAGGAUCACCCAUGUUUCCACUCGUACCUCCGGAGAAGGCACUUAAA | – | – | 0.0205 | 0.0232 |
| AUAUUGUGAGGAUAUGAACUUAGUAUCGAAAGUUACUAAGUUCAGAAGGCACAUGAGGAUCACCCAUGUUUCUC | – | – | 0.0721 | 0.972 |
| AUCAACCAGGCAGGAUAUCAAUGUGGCCUCAUCGUACACCCUCGCAACAUGAGGAUCACCCAUGUUGAGAAGGGCCAAUUAAGA | – | – | 0.0101 | 0.00602 |
| AUCAGCUCAUCAGGAUAUACGUCACUGCGUCAGCAGUGUGGUAAGAUCACAUGAGGAUCACCCAUGUAGAAGGGACGAGCUGAU | – | – | 0.0137 | 0.243 |
| AUCAGCUCGUCAGGAUAUACCUCACUGCGUCAGCAGUGUGGUAAGAUCACAUGAGGAUCACCCAUGUAGAAGGGACGAGCUGAU | – | – | 0.00644 | 0.00619 |
| AUCAGCUCGUCAGGAUAUACGUAAUGGUAAGAUCACAUGAGGAUCACCCAUGUAGAAGGGACGAGCUGAUAAGCACGAAAGUGC | – | – | 0.192 | 0.676 |
| AUCAGCUCGUCAGGAUAUACGUCACUGCGUAAGCAGUGUGGUAAGAUCACAUGAGGAUCACCCAUGUAGAAGGGACGAGCUGAU | – | – | 0.0129 | 0.288 |
| AUCAGCUCGUCAGGAUAUACGUCACUGCGUCAGCAGUAUGGUAAGAUCACAUGAGGAUCACCCAUGUAGAAGGGACGAGCUGAU | – | – | 0.0622 | 0.663 |
| AUCAGCUCGUCAGGAUAUACGUCACUGCGUCAGCAGUGUGGUAAGAGCACAUGAGGAUCACCCAUGUAGAAGGGACGAGCUGAU | – | – | 0.00631 | 0.00948 |
| AUCAGCUCGUCAGGAUAUACGUCACUGCGUCAGCAGUGUGGUAAGAUCACAUGAGGAUCACCCAUGUAGAAGGGACCAGCUGAU | – | – | 0.0134 | 0.229 |
| AUCAGCUCGUCAGGAUAUACGUCACUGCGUCAGCAGUGUGGUAAGAUCACAUGAGGAUCACCCAUGUAGAAGGGACGAGCUAAU | – | – | 0.0137 | 0.334 |
| AUCAGCUCGUCAGGAUAUACGUCACUGCGUCAGCAGUGUGGUAAGAUCACAUGAGGAUCACCCAUGUAGAAGGGACGAGCUGUU | – | – | 0.0132 | 0.269 |
| AUCAGCUCGUCAGGAUAUACGUCACUGCGUCAGCAGUGUGGUUAGAUCACAUGAGGAUCACCCAUGUAGAAGGGACGAGCUGAU | – | – | 0.0234 | 0.458 |
| AUCAGCUCGUCAGGAUAUACGUCACUGCUUCGGCAGUGUGAAAAGAUCACAUGAGGAUCACCCAUGUAGAAGGGACGAGCUGAU | – | – | 0.00915 | 0.12 |
| AUCAGCUGGUCAGGAUAUACAUCACUGCUUCGGCAGUGUAUUAAGAUCACAUGAGGAUCACCCAUGUAGAAGGGACCAGCUGAU | – | – | 0.0303 | 0.341 |
| AUCAUCUCGUCAGGAUAUACGUCACUGCGUCAGCAGUGUGGUAAGAUCACAUGAGGAUCACCCAUGUAGAAGGGACGAGCUGAU | – | – | 0.0144 | 0.226 |
| AUCAUGCUCAAGAAGGACAUGAGGAUCACCCAUGUAGGAUAUUGGGCGGUCACUUCUAGCUUGUGUGUAUCUGAAUACUCCAGG | 0.0204 | – | – | – |
| AUCAUUCGUGUAGGAUAUGCGUGACGAAGUCAUGCAGAAGGACAUGAGGAUCACCCAUGUCUUUCUCGAGCUGUAGCUCGAGGA | – | – | 0.0239 | 0.156 |
| AUCCGGCGUGUAGGAUAUGGAAAAGAUUAGGAACCAGAAGGACAUGAGGAUCACCCAUGUACAUGUAAACAGUCAUCACCGGAA | – | – | 0.0114 | 0.0286 |
| AUCCGGCGUGUAGGAUAUGGAAAAGAUUAGGAUCCAGAAGGACAUGAGGAUCACCCAUGUACAUGUAAACAGUCAUCACCGGAA | – | – | 0.0341 | 0.0496 |
| AUCGCUCAGCAGAAGGGACUGACAUGAGGAUCACCCAUGUCUUUUAUGGUCAGGAUAUGUUGCCGAACCACGAAAAGUGGGUGC | 0.0257 | 0.00927 | – | – |
| AUCGUGUUAGGAUAUACACGUCGCUGGGUAGCUAGCGAUGGGUAGAAGGAACAUGAGGAUCACCCAUGUUCGGG | – | – | 0.178 | 0.188 |
| AUCUCGUCAGGAUAUCCUAGUAAUUGUUUCAUAUUUACGAUGGAGAAGGGACAUGAGGAUCACCCAUGUUGGUC | – | – | 0.0644 | 0.144 |
| AUGAAAGUAACACAGGAUAUCCAGGAUACAACAUGAGGAUCACCCAUGUACAUACGAACGUAUAAGGAGAAGGGUGGAUGAUCUUC | 0.215 | 0.264 | – | – |
| AUGACAUGCAGAGCGCAACGGCGUACAUGAGGAUCACCCAUGUAGGAUAUACUACACAAAGUGUAGUAGAAGGACAUGCGACUG | – | – | 0.0186 | 0.0213 |

| Sequence | apparent Kd [1] [µM] | apparent Kd [2] [µM] | apparent Kd [3] [µM] | apparent Kd [4] [µM] |
| --- | --- | --- | --- | --- |
| AUGAGUAAAGCAGGAUAUCUAUUGUCUCAGUAACAUGAGGAUCACCCAUGUAGAGAAGGGCUUAGUCAUUCACUUCGGAGUUGU | – | – | 0.0148 | 0.038 |
| AUGCCAAAAGGAGGAUAUGGAGCCUUAUUGGCUCCAGAAGGCUUGACAUGAGGAUCACCCAUGUGGCAGUGGUCUAAUGACCAC | 0.0185 | 0.0151 | – | – |
| AUGGAACAUGAGGAUCACCCAUGUGAGGAUAUCGUCGGCGCGCUUGAAACGAGCUGCCCGAGAAGGCACAGUGG | – | – | 0.16 | 0.238 |
| AUGGAUACCACAGGAUAUACCUGGAAUAUCCAGGUAGAAGGGUGGUCCAUCCUAUGUAAAUACAUGAGGAUCACCCAUGUGUCC | 0.256 | 0.244 | – | – |
| AUGGCUAAUGAGAAGGUGUAUAUAAAUUAUAUACAAGGAUAUCGGUCAAGCAUGAAAACAUGAGGAUCACCCAUGUUAAGCCAU | 0.00811 | 0.00701 | – | – |
| AUGGGACAUGAGGAUCACCCAUGUCAGGAUAUUUAGUCGCUGCGGAAAUGUGUUGGUUGGAGAAGGGACAUCAU | – | – | 0.0383 | 0.0351 |
| AUGGGCUAAGGAUAUAGACGACGACACAUGAGGAUCACCCAUGUCAGUAAUGGGUCUUGGCUAGAAGGUAGAACCC | – | – | 0.0445 | 0.0727 |
| AUGGUACAUGAGGAUCACCCAUGUUAGGAUAUCGCGUGACCUAAAACUAAGAGACACACGAGAAGGGACGACAU | – | – | 0.0896 | 0.0781 |
| AUGGUCAAGUGUGAGGAUAUCCAUGCUCCCACAUGAGGAUCACCCAUGUCUUAAAGGGCGUAAAGGGAGAAGGUACGAACGCCAC | 0.0343 | 0.0278 | – | – |
| AUGGUCAUGUUAGGAUAUGACGCGCUGUACGCAUCAGAAGGAACAUGAGGAUCACCCAUGUAUAGAGUAAUGUCGCUUACUCUC | – | – | 0.0479 | 0.187 |
| AUGGUUGUCGUAGGAUAUGUAGGAUAUUCCUACAUGAGGAUCACCCAUGUUCGCAUGGAAGAAGGACAGAAGGACGAUAACCAC | 1.31 | 0.00846 | – | – |
| AUGUUACAUGAGGAUCACCCAUGUCAGGAUAUCUAUCAUAGCAUAGAAAUAUGCGGGUAGAGAAGGGACUAUCC | – | – | 0.0154 | 0.0138 |
| AUUAACUACAUAGGAUAUUGAUACAUGAGGAUCACCCAUGUCACCCAUUUAUAUAUUAAUAUUGACAAGAAGGAUGUGGUUACA | 0.0131 | 0.00613 | – | – |
| AUUAAUUAAUUAAUACAUGAGGAUCACCCAUGUAAUAAGAUCAAGGAUAUCAGCUCGAAUAGAGCUGAGAAGGUGAUCACAUGU | 0.555 | 0.226 | – | – |
| AUUAAUUAAUUAAUACAUGAGGAUCACCCAUGUAAUAAGAUCUAGGAUAUCAGCUCGAAUAGAGCUGAGAAGGAGAUCACAUGU | 0.0434 | 0.0353 | – | – |
| AUUAGUAAUAAGGAUAUCACUAGCUGCGGCUAGUGAGAAGGUAUUACAUGAGGAUCACCCAUGUGAUUAAUUAA | – | – | 0.0764 | 0.418 |
| AUUAUUAUAUUAUACAUGAGGAUCACCCAUGUUAUAAGUCAUGAGGAUAUGGUUUUGUAGAUUUUCCAGAAGGCAUUUAACUUA | 0.0133 | 0.0078 | – | – |
| AUUGAUGUUGAGGAUAUGCUUAUAUUUAUACUUGCAGAAGGCGAUACAUGAGGAUCACCCAUGUUCAUGGAAGU | – | – | 0.0313 | 0.0338 |
| AUUGUAGUUGUGAGGAUAUCGUUGAUUUUUUGAAACGAGAAGGCACAUGAGGAUCACCCAUGUAAGUUGUAGGU | – | – | 0.0806 | 0.315 |
| AUUGUUAAGUUAGGAUAUAGUAAAAUGAUUUAGUUAGAAGGAGCUCACAUGAGGAUCACCCAUGUAAGAGGAUCACCCAUGUAU | – | – | 0.0249 | 0.0183 |
| AUUUAACAUGAGGAUCACCCAUGUGAGGAUAUGUCCAUUUUAAACAAAUAGGAUAUGGACAGAAGGCACACCGG | – | – | 0.162 | 0.366 |
| AUUUAUGGCCAGAAGGACAUGAGGAUCACCCAUGUAGGAUAUGGACGAUUUUACUCGGCGGUUUGUUAAGGAAGCACCGGCGGU | 0.00776 | 0.00608 | – | – |
| AUUUCAAUCUAUACUAUACAAACAACAUGAGGAUCACCCAUGUAGGAUAUCGUAUGUAUCAACUACGAGAAGGACAUAAUCUUA | – | – | 0.0137 | 0.0134 |
| AUUUUAACAUAGGAUAUCGAAUUUAUUAUUUAACGAGAAGGAUGAACAUGAGGAUCACCCAUGUGGUAUCAUGG | – | – | 0.217 | 0.0936 |
| AUUUUACAUGAGGAUCACCCAUGUUUUGGUGGGUCAGGAUAUAGAUCGGAUGAGUUCUGGCUAGAAGGGACAUAUA | 0.0759 | 0.0664 | – | – |
| AUUUUAUAACAAGGAUAUACUAAACAUGAGGAUCACCCAUGUAAUAUUAUGAGUGAGAGAGAGAAGUAGAAGGUGUAUUAUUUU | – | – | 0.102 | 0.128 |
| AUUUUCCUGGCAGGAUAUCUUACACAUGAGGAUCACCCAUGUACAAAAGUGGGAGAAGGGUCGUGGAGGUGUAUAGUCGAAUAG | 0.0792 | 0.0361 | – | – |
